ChEMBL document CHEMBL4321808, “Heteroaryl Phosphonates as Noncovalent Inhibitors of Both Serine- and Metallocarbapenemases” (J Med Chem, 2019)

Assays:
[1] = Permeability in MDCK-MDR1 cells assessed as drug recovery; type: ADME, cell-based, Canis lupus familiaris; conditions: dog
[2] = Inhibition of N-terminal 6x-His-tagged VIM-2 (unknown origin) expressed in Escherichia coli Rosetta 2 (DE3) assessed as reduction in nitrocefin hydrolysis by spectrophotometry; parameters: species or system Bacteria
Summary of the method: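 Metallo-enzyme assay in 50 mM HEPES pH 7.2 with 50 µM zinc sulfate, 0.01% Triton X-100 and 20 µg/mL BSA, 37 °C. NDM-1 was construct 1 with the His/SUMO tag cleaved, at 2 nM; VIM-2 had its His tag TEV-cleaved, at 0.5 nM. Nitrocefin hydrolysis read at 486 nm; IC50 from sigmoidal fit, Ki by Cheng-Prusoff; mostly duplicate.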

Escherichia coli [3] = experiment: Inhibition of NDM-1 in Escherichia coli 5980 assessed as potentiation of imipenem-induced antimicrobial activity by measuring imipenem MIC incubated for 18 to 20 hrs by CLSI based method (reference value: 8 ug/ml)
Summary of the method: (§1)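 CLSI broth microdilution in MHBII. […] Inoculum about 5×10^5 CFU per well, incubated at 35 °C for 18–20 h. Imipenem MIC read as absence of visible growth.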

[4] = molecular target: Metallo-beta-lactamase type 2 (Klebsiella pneumoniae) (UniProt C7C422); experiment: Inhibition of NDM-1 in Klebsiella pneumoniae 5979 assessed as potentiation of imipenem-induced antimicrobial activity by measuring imipenem MIC incubated for 18 to 20 hrs by CLSI based method (reference value: <[…] ug/ml)
Metallo-beta-lactamase type 2 (Klebsiella pneumoniae), sequence (C7C422 whole entry): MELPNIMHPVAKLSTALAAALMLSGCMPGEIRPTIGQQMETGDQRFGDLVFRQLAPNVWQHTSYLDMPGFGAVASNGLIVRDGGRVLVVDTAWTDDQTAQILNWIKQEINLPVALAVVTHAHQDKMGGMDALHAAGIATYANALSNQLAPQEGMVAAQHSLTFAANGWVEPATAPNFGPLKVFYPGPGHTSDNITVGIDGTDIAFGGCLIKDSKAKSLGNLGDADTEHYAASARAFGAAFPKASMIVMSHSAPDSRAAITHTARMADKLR

Enterobacter cloacae [5] = experiment: Antimicrobial activity against Enterobacter cloacae 5981 expressing NDM1 assessed as inhibition of microbial growth incubated for 18 to 20 hrs by CLSI based method; type: functional
Summary of the method: (§2)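 CLSI broth microdilution in MHBII. Compound tested alone in serial two-fold dilutions, 128–0.12 µg/mL. Inoculum was set to 0.5 McFarland and diluted to about 5×10^5 CFU per well. Plates incubated at 35 °C for 18–20 h. MIC read as the lowest concentration with no visible growth; an un-inoculated plate served as solubility control.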

Escherichia coli [6] = experiment: Antimicrobial activity against Escherichia coli 5980 expressing NDM1 assessed as inhibition of microbial growth incubated for 18 to 20 hrs by CLSI based method; type: organism-based; summary of the method: as §2
Pseudomonas aeruginosa = experiment: Antimicrobial activity against Pseudomonas aeruginosa 4698 expressing VIM2 assessed as inhibition of microbial growth incubated for 18 to 20 hrs by CLSI based method; type: organism-based; summary of the method: as §2
Enterobacter cloacae [7] = experiment: Inhibition of NDM-1 in Enterobacter cloacae 5981 assessed as potentiation of imipenem-induced antimicrobial activity by measuring imipenem MIC incubated for 18 to 20 hrs by CLSI based method (reference value: 2 ug/ml); summary of the method: as §1
Klebsiella pneumoniae [8] = experiment: Antimicrobial activity against Klebsiella pneumoniae 5979 expressing NDM1 assessed as inhibition of microbial growth incubated for 18 to 20 hrs by CLSI based method; type: organism-based; summary of the method: as §2
Klebsiella pneumoniae [9] = experiment: Antimicrobial activity against Klebsiella pneumoniae 4683 expressing KPC2 assessed as inhibition of microbial growth incubated for 18 to 20 hrs by CLSI based method; type: organism-based; summary of the method: as §2
[10] = Inhibition of N-terminal 6x-His/Sumo-tagged NDM-1 (29 to 270 residues) (unknown origin) expressed in Escherichia coli BL21 (DE3) assessed as reduction in nitrocefin hydrolysis by spectrophotometry; parameters: species or system Bacteria
Summary of the method: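 Metallo-enzyme assay in 50 mM HEPES pH 7.2 with 50 µM zinc sulfate, 0.01% Triton X-100 and 20 µg/mL BSA, 37 °C. NDM-1 was construct 1 with the His/SUMO tag cleaved, at 2 nM; VIM-2 had its His tag TEV-cleaved, at 0.5 nM.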

[11] = Inhibition of N-terminal 6x-His-tagged Klebsiella pneumoniae KPC2 (25 to 293 residues) assessed as reduction in nitrocefin hydrolysis by spectrophotometry
Summary of the method: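 Purified recombinant KPC-2 at 1 nM in 100 mM Tris-HCl pH 7.0 with 0.01% Triton X-100, 37 °C, reaction started by enzyme. IC50 from sigmoidal fit; Ki by Cheng-Prusoff using the nitrocefin Km. Run in duplicate, or once or in triplicate for some compounds.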

Q: For `CC(C)NCC(O)COc1cccc2ccccc12` (configuration not stated) [PROPRANOLOL], which Drug recovery [1] is on record?
A: 97%

Q: Which Ki [2] does the source give for `O=P(O)(O)Cc1cccc2cccnc12` here?
A: 22.3 µM

Q: Which MIC (Escherichia coli [3]) does the source give for `Cc1cc(Br)c2c(CP(=O)(O)O)cc(=O)oc2c1` here?
A: 2 µg/mL

Q: And the Ki [2]?
A: 1.2 µM

Q: What about the MIC [4] of the same compound?
A: 32 µg/mL

Q: What about the MIC (Enterobacter cloacae [5]) of the same compound?
A: > 128 µg/mL

Q: What about the MIC (Escherichia coli [6]) of the same compound?
A: > 128 µg/mL

Q: What about the MIC (Pseudomonas aeruginosa) of the same compound?
A: > 128 µg/mL

Q: And the MIC (Enterobacter cloacae [7])?
A: 2 µg/mL

Q: What about the MIC (Klebsiella pneumoniae [8]) of the same compound?
A: > 128 µg/mL

Q: And the MIC (Klebsiella pneumoniae [9])?
A: > 128 µg/mL

Q: And the Ki ([10]; read-out: Ki)?
A: 34.2 µM

Q: What does the source list for `COc1ccc2c(CP(=O)(O)O)cc(=O)oc2c1`?
A: Ki [2]: 2.1 µM; Ki ([10]; read-out: Ki): 124 µM

Q: What does the source list for `O=c1cc(CP(=O)(O)O)c2c(F)cc(F)cc2o1`?
A: Ki [2]: 3.3 µM; Ki [10]: Not Active

Q: For `COc1cc(C)cc2oc(=O)cc(CP(=O)(O)O)c12`, which Ki [11] is on record?
A: 11.9 µM

Q: Which Ki [2] does the source give for `Cc1cc(F)c2c(CP(=O)(O)O)cc(=O)oc2c1` here?
A: 3.3 µM

Q: And the Ki [11]?
A: 8.5 µM

Q: What about the Ki ([10]; read-out: Ki) of the same compound?
A: 230 µM

Q: With `Cn1c(=O)cc(CP(=O)(O)O)c2ccccc21` as the compound, how does the Ki [2] read?
A: 7.5 µM

Q: And the Ki ([10]; read-out: Ki)?
A: 81 µM
